Source: ChEMBL document CHEMBL2321834 (J Med Chem, 2013)
Calls of active or inactive are those of the source. The calls are words filed in the database; no cut-off is given here.

Key:
[1] = molecular target: 11-beta-hydroxysteroid dehydrogenase 1 (Homo sapiens, UniProt P28845); assay: Inhibition of human recombinant 11beta-HSD1 expressed in HEK293 cell using [1,2-3H]Cortisone as substrate at 2 uM after 10 mins by scintillation counting analysis; type: cell-based
Method in brief: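 Recombinant human 11β-HSD1 or 11β-HSD2 stably transfected in HEK-293 cells, following a previously described procedure.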

[2] = molecular target: T1, 17-beta-hydroxysteroid dehydrogenase type 2 (Homo sapiens) (UniProt P37059); details: Placenta, Microsomal, at 1 µM;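 further: [3H]estradiol served as substrate, with HPLC analysis after 20 min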
T1 sequence (whole entry): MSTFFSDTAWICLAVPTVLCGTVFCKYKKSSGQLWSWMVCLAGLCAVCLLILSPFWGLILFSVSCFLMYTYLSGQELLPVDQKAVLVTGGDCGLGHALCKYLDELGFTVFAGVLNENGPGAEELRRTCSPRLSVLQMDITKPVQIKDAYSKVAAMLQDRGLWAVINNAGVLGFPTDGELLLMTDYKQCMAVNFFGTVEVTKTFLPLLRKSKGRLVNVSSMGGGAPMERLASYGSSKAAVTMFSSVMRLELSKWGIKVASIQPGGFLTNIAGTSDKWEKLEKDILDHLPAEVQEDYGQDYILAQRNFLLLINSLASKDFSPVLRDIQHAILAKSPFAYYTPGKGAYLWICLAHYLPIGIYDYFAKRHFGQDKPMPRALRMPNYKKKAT

[3] = molecular target: T2, Estradiol 17-beta-dehydrogenase 2 (Mus musculus) (UniProt P51658); assay: Inhibition of 17beta-HSD2 in mouse liver microsomal fraction assessed as inhibition of [3H]E2 conversion to E1 at 1 uM by scintillation counting analysis; type: microsomes
T2 sequence (whole entry): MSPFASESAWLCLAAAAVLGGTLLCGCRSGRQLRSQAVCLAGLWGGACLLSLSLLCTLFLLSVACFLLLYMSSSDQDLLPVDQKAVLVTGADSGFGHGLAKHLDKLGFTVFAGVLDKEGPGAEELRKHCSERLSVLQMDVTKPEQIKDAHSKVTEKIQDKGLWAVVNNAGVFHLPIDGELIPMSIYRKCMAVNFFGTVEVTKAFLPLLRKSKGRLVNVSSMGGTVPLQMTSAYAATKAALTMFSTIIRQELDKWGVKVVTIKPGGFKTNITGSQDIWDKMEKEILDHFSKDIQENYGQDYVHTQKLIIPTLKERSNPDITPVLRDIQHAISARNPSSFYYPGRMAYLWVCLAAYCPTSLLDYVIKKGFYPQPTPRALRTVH
Method in brief: (§1)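 Cell-free assay measuring percent inhibition of the E2-to-E1 transformation. Enzyme source was the microsomal fraction of rat or mouse liver, or of Callithrix jacchus placenta for the marmoset.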

MDA-MB-231 = assay: Cytotoxicity against human MDA-MB-231 cells at 50 uM after 3 hrs by MTT assay; type: cell-based; details: mda-mb-231, 3 h
Method in brief: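 MTT conversion read-out, following Denisot et al. Tested at 2.5, 10 and 50 µM with 3 h incubation.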

[4] = molecular target: T3, Estradiol 17-beta-dehydrogenase 2 (Rattus norvegicus) (UniProt Q62730); assay: Inhibition of 17beta-HSD2 in rat liver microsomal fraction assessed as inhibition of [3H]E2 conversion to E1 at 1 uM by scintillation counting analysis; type: microsomes; method in brief: as §1
T3 sequence (whole entry): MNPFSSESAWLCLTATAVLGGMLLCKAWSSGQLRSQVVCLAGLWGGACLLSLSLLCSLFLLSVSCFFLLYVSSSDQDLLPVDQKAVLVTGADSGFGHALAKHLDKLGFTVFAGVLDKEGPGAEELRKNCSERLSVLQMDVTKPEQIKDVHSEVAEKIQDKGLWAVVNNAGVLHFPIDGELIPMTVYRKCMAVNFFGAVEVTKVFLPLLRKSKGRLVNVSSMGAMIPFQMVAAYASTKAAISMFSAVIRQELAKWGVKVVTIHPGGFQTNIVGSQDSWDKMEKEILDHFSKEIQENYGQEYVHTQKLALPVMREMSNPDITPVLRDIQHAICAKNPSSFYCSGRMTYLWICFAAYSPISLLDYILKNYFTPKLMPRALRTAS

[5] = molecular target: T4, Aldo-keto reductase family 1 member C3 (Homo sapiens) (UniProt P42330); assay: Inhibition of human recombinant 17beta-HSD5 expressed in Escherichia coli using [1,2,6,7-3H]A-dione as substrate at 1 uM by scintillation counting analysis
T4 sequence (whole entry): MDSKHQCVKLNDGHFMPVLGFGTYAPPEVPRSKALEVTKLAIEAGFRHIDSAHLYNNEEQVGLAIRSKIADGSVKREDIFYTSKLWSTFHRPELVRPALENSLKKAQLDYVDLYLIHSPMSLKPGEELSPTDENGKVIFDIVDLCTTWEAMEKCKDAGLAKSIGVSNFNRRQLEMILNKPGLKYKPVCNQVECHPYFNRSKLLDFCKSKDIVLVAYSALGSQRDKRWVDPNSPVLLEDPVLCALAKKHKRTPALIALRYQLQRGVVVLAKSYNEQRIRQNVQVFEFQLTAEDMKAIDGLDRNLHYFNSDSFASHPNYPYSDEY

[6] = molecular target: T5, Peroxisomal multifunctional enzyme type 2 (Homo sapiens) (UniProt P51659); assay: Inhibition of human recombinant 17beta-HSD4 SDR domain expressed in Escherichia coli using [6,7-3H]E2 as substrate at 1 uM by scintillation counting analysis
T5 sequence (whole entry): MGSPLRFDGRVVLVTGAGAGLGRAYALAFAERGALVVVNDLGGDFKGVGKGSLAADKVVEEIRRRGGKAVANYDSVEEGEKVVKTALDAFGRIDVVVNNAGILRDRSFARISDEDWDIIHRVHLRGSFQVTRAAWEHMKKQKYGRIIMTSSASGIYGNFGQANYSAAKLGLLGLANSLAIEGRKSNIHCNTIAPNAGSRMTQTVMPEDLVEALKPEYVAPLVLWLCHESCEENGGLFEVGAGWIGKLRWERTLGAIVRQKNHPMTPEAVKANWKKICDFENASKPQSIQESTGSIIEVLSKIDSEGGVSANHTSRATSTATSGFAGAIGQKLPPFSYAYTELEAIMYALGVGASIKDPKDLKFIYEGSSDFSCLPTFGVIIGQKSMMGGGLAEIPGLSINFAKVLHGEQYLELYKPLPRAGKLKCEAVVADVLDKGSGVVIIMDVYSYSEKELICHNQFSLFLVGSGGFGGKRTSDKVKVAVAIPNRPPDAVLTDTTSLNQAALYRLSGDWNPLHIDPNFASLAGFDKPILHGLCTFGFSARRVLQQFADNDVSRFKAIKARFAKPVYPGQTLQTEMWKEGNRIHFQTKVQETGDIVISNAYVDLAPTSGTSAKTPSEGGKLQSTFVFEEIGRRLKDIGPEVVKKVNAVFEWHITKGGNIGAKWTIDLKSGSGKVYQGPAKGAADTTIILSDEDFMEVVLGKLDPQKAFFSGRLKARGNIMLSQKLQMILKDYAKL

Callithrix jacchus = organism: Callithrix jacchus; assay: Inhibition of 17beta-HSD2 in common marmoset placental microsomal fraction assessed as inhibition of [3H]E2 conversion to E1 at 1 uM by scintillation counting analysis; type: microsomes; details: Placenta; method in brief: as §1

Chain of 11-beta-hydroxysteroid dehydrogenase 1 (P28845 whole entry, looked up): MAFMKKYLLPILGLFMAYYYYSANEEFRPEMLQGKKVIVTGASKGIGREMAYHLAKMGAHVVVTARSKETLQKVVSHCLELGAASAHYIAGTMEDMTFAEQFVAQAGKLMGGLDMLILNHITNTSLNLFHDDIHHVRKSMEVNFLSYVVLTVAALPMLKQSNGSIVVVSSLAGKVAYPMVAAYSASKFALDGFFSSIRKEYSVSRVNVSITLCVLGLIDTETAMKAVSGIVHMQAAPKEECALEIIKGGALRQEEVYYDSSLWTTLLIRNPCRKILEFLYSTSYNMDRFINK

Structure (SMILES)	inhibition [1]	inhibition [2]	inhibition [3]	Activity (MDA-MB-231)	inhibition [4]	inhibition [5]	inhibition [6]	inhibition (Callithrix jacchus)
COc1cccc(-c2ccc(C(=O)N(C)Cc3cccc(O)c3)s2)c1F	68%	89%	65%	Non-toxic	25%	33%	inactive	47%
COc1cccc(N(C)C(=O)c2ccc(-c3cccc(OC)c3F)s2)c1	9%	93%	26%	Non-toxic	inactive	26%	inactive	45%
